Test results reported in ChEMBL document CHEMBL1124721, “Antioxidant-based inhibitors of leukotriene biosynthesis. The discovery of 6-[1-[2-(hydroxymethyl)phenyl]-1-propen-3-yl]-2,3-dihydro-5- benzofuranol, a potent topical antiinflammatory agent” (J Med Chem, 1990).

Columns and labels:
[1] = Partition coefficient (logP); format: physicochemical; conditions: octanol/water
Summary of the method: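 Octanol/water log P was estimated by calculation with commercial software, not measured experimentally.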

Mus musculus [2] = experiment: Tested for ability to inhibit the topical inflammatory response in the topical mouse ear(TME) model; format: functional
Summary of the method: (§1)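 Mice received 25 μL on the inner surface of one ear, with five mice per group. Compound was applied in acetone/pyridine/water 97:2:1 together with 200 μg/mL PMA as irritant. Controls received vehicle alone or vehicle with PMA. Solvent was evaporated at room temperature. After 4 h, 6-mm ear punches were weighed wet to measure edema. ED50 came from four-point titrations.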

Homo sapiens = species on record: Homo sapiens; experiment: Inhibitory activity against production of leukotriene B4 in isolated human polymorphonuclear leukocytes; format: functional
Summary of the method: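 Leukotriene biosynthesis in human polymorphonuclear leukocytes was started with calcium ionophore A23187, and LTB₄ was quantified by radioimmunoassay. Inhibition curves came from five-point titrations fitted with a four-parameter algorithm to give IC50. Compounds were generally tested at least in duplicate, with the IC50 reported as the mean of all determinations.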

Mus musculus [3] = experiment: Tested for its ability to inhibit the topical inflammatory response in the topical mouse ear(TME) model; format: functional; summary of the method: as §1

| SMILES | logP [1] | ED50 (Mus musculus [2]) [uM site-1] | IC50 (Homo sapiens) [µM] | ED50 (Mus musculus [3]) [uM site-1] |
| --- | --- | --- | --- | --- |
| OCc1ccccc1NCc1c(O)ccc2c1CCCO2 | 2.4 | 0.6 | 17 |  |
| OCc1ccccc1SCc1cc2c(cc1O)CCCO2 | 3.6 |  | 1.4 |  |
| CC(=O)c1ccc(SCc2cc3c(cc2O)CCCO3)cc1 | 4.2 |  | 0.44 |  |
| O=Cc1ccccc1/C=C/Cc1cc2c(cc1O)CCO2 | 3.9 |  | 0.07 |  |
| COc1ccc(O)c(C/C=C/c2ccccc2)c1 | 4.4 | 1.08 | 0.25 |  |
| OCc1ccccc1CCCc1cc2c(cc1O)CCO2 | 4 |  | 0.19 |  |
| COc1ccc(O)c(CNc2ccc(F)cc2F)c1 | 3.5 |  | 1.3 |  |
| Oc1cc2c(cc1CNc1ccccc1)OCC2 | 2.9 |  | 0.49 |  |
| Oc1cc2ccoc2cc1CNc1ccccc1 | 3.3 | 0.97 | 11 |  |
| CC(=O)c1ccc(/C=C/Cc2cc3c(cc2O)CCO3)cc1 | 4 | 0.54 | 0.06 |  |
| COc1ccc(O)c(CSc2ccccc2)c1 | 3.9 |  | 0.59 |  |
| N#Cc1ccc(NCc2cc3c(cc2O)CCCO3)cc1 | 3.6 | 1.61 | 1.6 |  |
| COc1ccc(O)c(CNc2ccccc2)c1 | 2.8 |  | 4.7 | 0.61 |
| N#Cc1cc(NCc2cc3c(cc2O)CCO3)cs1 | 2.8 |  | 0.44 |  |
| OCc1ccccc1/C=C/Cc1cc2c(cc1O)CCO2 | 3.5 | 0.74 | 0.13 |  |
| Oc1ccc2c(c1CNc1ccc(F)cc1F)CCCO2 | 4.2 |  | 1.4 |  |

| SMILES | logP [1] | ED50 (Mus musculus [2]) [uM site-1] | IC50 (Homo sapiens) [µM] | ED50 (Mus musculus [3]) [uM site-1] |
| --- | --- | --- | --- | --- |
| CC(=O)c1ccc(NCc2cc3c(cc2O)CCO3)cc1 | 2.9 | 0.35 | 1.2 |  |
| OCc1ccccc1NCc1cc2c(cc1O)CCO2 | 1.9 |  | 11 |  |
| Oc1cc2c(cc1CNc1ccc(F)cc1F)OCC2 | 3.6 |  | 0.66 |  |
| CCOC(=O)c1ccc(NCc2cc3c(cc2O)CCCO3)cc1 | 4.6 |  | 0.6 |  |
| CC(=O)c1ccc(NCc2cc3c(cc2O)CCCO3)cc1 | 3.5 | 0.35 | 4.1 |  |
| Oc1cc2c(cc1CNc1ccc(F)cc1F)OCCC2 | 4.2 |  | 1.3 |  |
| COc1ccc(O)c(COc2ccccc2)c1 | 3.3 |  | 1.4 |  |
| COc1ccc(O)c(CNc2ccc(C#N)s2)c1 | 2.7 |  | 2.6 |  |
| COc1ccc(O)c(CCc2ccccc2)c1 | 4.3 |  | 0.12 |  |
| N#Cc1ccc(NCc2cc3c(cc2O)CCO3)s1 | 2.8 |  | 0.99 |  |
| OCc1ccccc1NCc1cc2c(cc1O)CCCO2 | 2.4 | 0.49 | 21 |  |
| CC(=O)c1ccc(NCc2c(O)ccc3c2CCCO3)cc1 | 3.5 |  | 11 |  |
| COc1ccc(O)c(CSc2ccccc2CO)c1 | 2.9 | 0.87 | 8.7 |  |
| OCc1ccccc1NCc1cc2occc2cc1O | 2.2 | 0.44 | 42 |  |
| Oc1cc2c(cc1CNc1ccccc1)OCCC2 | 3.5 | 0.67 | 1.7 |  |
| COc1ccc2c(c1)c(CC(=O)O)c(C)n2C(=O)c1ccc(Cl)cc1 [INDOMETHACIN] |  | 0.64 |  |  |
